Experimental findings from ChEMBL document CHEMBL1139826, “Synthesis, biological activity, and SAR of antimycobacterial 2- and 8-substituted 6-(2-furyl)-9-(p-methoxybenzyl)purines” (Bioorg Med Chem, 2007) are described below.

Values after ≈ are worked out from the molar mass of the structure shown.

A short description of test [1]: Selectivity index, ratio of IC50 for Vero cells to MIC of Mycobacterium tuberculosis H37Rv. The class given is functional.
Test [2] deals with Mycobacterium tuberculosis. The experiment in a line: Antimicrobial activity against Mycobacterial tuberculosis ATCC 27294 at […]. The class given is functional.
The subject of test [3] is Escherichia coli. The experiment in a line: Antimicrobial activity against Escherichia coli ATCC 25922. The class given is functional.
Test [4] relates to Staphylococcus aureus. The experiment in a line: Antimicrobial activity against Staphylococcus aureus ATCC 25923. The class given is functional.
Test [5] relates to Vero. Put plainly: Cytotoxicity against Vero cells. The test is classed as cell-based. The following applies: Chlorocebus sabaeus. The method in brief:
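IC50 was measured in VERO mammalian cells, and only for compounds that met the M. tuberculosis MIC cutoff for follow-up. A selectivity index was then calculated as the VERO IC50 divided by the Mtb MIC.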

With `COc1ccc(Cn2cnc3c(-c4ccco4)ncnc32)cc1`, the Ratio in test [1] was more than 40 µg/mL.
`COc1ccc(Cn2cnc3c(-c4ccco4)nc(N(C)C)nc32)cc1`: in test [2], the inhibition at […] is 34%.
In test [2], `COc1ccc(Cn2cnc3c(-c4ccco4)nc(Oc4ccccc4)nc32)cc1` came in with an inhibition at […] of 72%.
With `COc1ccc(Cn2cnc3c(-c4ccco4)nc(Cl)nc32)cc1`, in test [1], the Ratio is more than 26 µg/mL. In addition, the MIC in test [3] and in test [4] was more than 32 µg/mL each time.
Turning to `COc1ccc(Cn2cnc3c(-c4ccco4)nc(SC)nc32)cc1`, in test [1], the Ratio came to 3.9 µg/mL. This molecule also returned an IC50 in test [5] of 3.05 µg/mL (≈ 8.65 µM).

The term inhibition denotes the drop in the measured response relative to a control, in per cent. Higher therefore signals a strong effect. In general, MIC refers to the lowest concentration that inhibits growth of the organism. Low values mean a more susceptible organism, high ones a less susceptible organism. A word on the IC50: it is the concentration at which inhibition is half-maximal. Higher therefore signals weaker potency.
